Assay results taken from ChEMBL document CHEMBL1135990, “Design of selective thrombin inhibitors based on the (R)-Phe-Pro-Arg sequence” (J Med Chem, 2002).

Tests used:
Prothrombin [1] = target: T1, Prothrombin (Homo sapiens, UniProt P00734); assay: Percentage inhibition against human thrombin at dose of 10 X E-6 M
Serine protease 1 [2] = target: T2, Serine protease 1 (Homo sapiens, UniProt P07477); assay: In vitro inhibition of human trypsin.
How it was run: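 Human pancreatic trypsin, chromogenic substrate S2222, 50 mM HEPES/150 mM NaCl pH 8.0. Kinetic assay over 15 min after starting with substrate at four concentrations. Ki taken from 1/V versus 1/S plot.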

Prothrombin [3] = target: T1, Prothrombin; assay: In vitro inhibition of human thrombin.
Prothrombin [4] = target: T1, Prothrombin; assay: Percentage inhibition against of human thrombin at dose of 10 X E-6 M
Serine protease 1 [5] = target: T2, Serine protease 1; assay: Percentage inhibition against human trypsin at dose of 10 X E-5 M
Serine protease 1 [6] = target: T2, Serine protease 1; assay: Percentage inhibition against human trypsin at dose of 10 X E-4 M
Serine protease 1 [7] = target: T2, Serine protease 1; assay: Percentage inhibition effect human trypsin at dose of 10 X E-4 M
Prothrombin [8] = target: T1, Prothrombin; assay: Percentage inhibition effect of human thrombin at dose of 10 X E-6 M
[9] = Plasma clearance in Male Sprague-Dawley rats after intravenous administration at a dose of 10 mg/kg; assay type: ADME, organism-based; parameters: dose 10 mg/kg, route intravenous; conditions: rat
How it was run: (§1)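 PK: male Sprague–Dawley rats (n = 3 per sampling time) given saline solution as rapid iv bolus via caudal vein; Beagle dogs (n = 2) given constant-rate iv infusion over 15 min via saphenous vein. Plasma collected into lithium heparin; drug measured by LCMS with internal standard after solid-phase extraction at pH 6.0. Parameters derived by computational PK analysis.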

[10] = Oral bioavailability in Beagle dogs after Per oral administration at dose of 50(mg/kg); assay type: ADME, organism-based, Canis lupus familiaris; conditions: dog, in vivo, 10 mg/kg, in the assay text read “10(mg/kg)” for “50(mg/kg)”
How it was run: (§2)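 Oral bioavailability: compound in water given by gavage to male Sprague–Dawley rats (n = 3 per sampling time) and Beagle dogs (n = 2). Plasma collected into lithium heparin (dog saphenous cannula, conscious; rat vena cava under halothane). Drug quantified by LCMS, compared with iv saline dosing; parameters from computational PK analysis.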

[11] = Alpha-elimination half-life in Male Sprague-Dawley rats after intravenous administration at a dose of 10 mg/kg; assay type: ADME, organism-based; parameters: dose 10 mg/kg, route intravenous; conditions: rat, in vivo; how it was run: as §1
[12] = Beta-elimination half-life in Male Sprague-Dawley rats after intravenous administration at a dose of 10 mg/kg; assay type: ADME, organism-based; parameters: dose 10 mg/kg, route intravenous; conditions: rat, in vivo; how it was run: as §1
[13] = Oral bioavailability in rat (Sprague-Dawley) (male) (dose 50 mg/kg p.o.); assay type: ADME, organism-based; conditions: in vivo; how it was run: as §2
[14] = Volume of distribution in Male Sprague-Dawley rats after intravenous administration at a dose of 10 mg/kg; assay type: ADME, organism-based; parameters: dose 10 mg/kg, route intravenous; conditions: rat, in vivo, read-out: Volume; how it was run: as §1
[15] = target: T3, Coagulation factor VII (Homo sapiens) (UniProt P08709); assay: Percentage inhibition of Coagulation factor VIIa (FVIIa) at a concentration of 10 X E-4 M from human plasma; assay type: cell-free
T3 sequence (whole entry): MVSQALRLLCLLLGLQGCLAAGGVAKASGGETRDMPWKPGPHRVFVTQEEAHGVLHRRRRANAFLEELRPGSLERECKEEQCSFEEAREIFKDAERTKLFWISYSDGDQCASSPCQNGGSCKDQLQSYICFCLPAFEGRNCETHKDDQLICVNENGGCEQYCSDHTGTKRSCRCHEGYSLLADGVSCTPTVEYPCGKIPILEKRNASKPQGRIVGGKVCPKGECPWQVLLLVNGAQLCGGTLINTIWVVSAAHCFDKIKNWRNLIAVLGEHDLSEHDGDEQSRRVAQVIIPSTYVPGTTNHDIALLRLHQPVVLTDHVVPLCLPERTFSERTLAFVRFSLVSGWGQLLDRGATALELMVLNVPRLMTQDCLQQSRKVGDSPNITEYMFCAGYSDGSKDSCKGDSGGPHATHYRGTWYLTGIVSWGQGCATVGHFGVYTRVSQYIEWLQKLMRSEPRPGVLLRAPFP
How it was run: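 Human plasma FVIIa, 0.06 μg/mL final, plus recombinant tissue factor at 0.12 μg/mL final; substrate N-methylsulfonyl-D-Phe-Pro-Arg-pNA. Buffer 50 mM TRIS/100 mM NaCl pH 7.5. Compound preincubated with enzyme 15 min at room temperature, then substrate added; 30 min at 30 °C; OD 405 nm; percentage inhibition from triplicates.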

Coagulation factor X = Coagulation factor X (Bos taurus, UniProt P00743); assay: Inhibitory effect on Coagulation factor Xa (FXa) from bovine plasma; assay type: cell-free
How it was run: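 Bovine plasma FXa, 0.02 U/mL final, with S2222 at 0.2 mM final, in 50 mM HEPES/150 mM NaCl pH 7.5. Aqueous compound dilutions preincubated with enzyme 15 min at room temperature, then substrate added; OD 405 nm read after 30 min at 30 °C. IC50 from triplicate eight-concentration curves; Ki via Cheng–Prusoff using substrate Km.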

[16] = Plasma clearance in Beagle dogs after intravenous administration at a dose of 1 mg/kg; conditions: dog
[17] = Volume of distribution in Beagle dogs after intravenous administration at a dose of 1 mg/kg; conditions: dog, in vivo
[18] = Beta-elimination half-life in Beagle dogs after intravenous administration at a dose of 1 mg/kg; conditions: dog, in vivo
[19] = Alpha-elimination half-life in Beagle dogs after intravenous administration at a dose of 1 mg/kg; conditions: dog, in vivo
[20] = Oral bioavailability in Beagle dogs after Per oral administration at dose of 2(mg/kg); assay type: ADME, organism-based, Canis lupus familiaris; conditions: dog, in vivo; how it was run: as §2
[21] = Plasma clearance in Beagle dogs after intravenous administration at a dose of 1 mg/kg; assay type: ADME, organism-based, Canis lupus familiaris; parameters: dose 1 mg/kg, route intravenous; conditions: dog; how it was run: as §1
[22] = Volume of distribution in Beagle dogs after intravenous administration at a dose of 1 mg/kg; assay type: ADME, organism-based, Canis lupus familiaris; parameters: dose 1 mg/kg, route intravenous; conditions: dog, in vivo, read-out: Volume; how it was run: as §1
[23] = Beta-elimination half-life in Beagle dogs after intravenous administration at a dose of 1 mg/kg; assay type: ADME, organism-based, Canis lupus familiaris; parameters: dose 1 mg/kg, route intravenous; conditions: dog, in vivo; how it was run: as §1

T2 sequence (P07477 whole entry): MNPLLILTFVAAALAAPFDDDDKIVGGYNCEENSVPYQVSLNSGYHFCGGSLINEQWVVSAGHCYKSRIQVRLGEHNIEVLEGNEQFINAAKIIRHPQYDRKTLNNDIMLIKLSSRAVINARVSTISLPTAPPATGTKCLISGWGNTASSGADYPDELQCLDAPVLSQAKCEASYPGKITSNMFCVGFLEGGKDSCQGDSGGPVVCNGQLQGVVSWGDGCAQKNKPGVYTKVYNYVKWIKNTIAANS
Chain of Coagulation factor X (P00743 41-180 limits assumed): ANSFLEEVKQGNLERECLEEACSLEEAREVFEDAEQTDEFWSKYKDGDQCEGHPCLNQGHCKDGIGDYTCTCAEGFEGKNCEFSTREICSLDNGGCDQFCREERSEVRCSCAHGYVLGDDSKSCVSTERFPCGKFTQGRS
Chain of Coagulation factor X (P00743 234-492 limits assumed): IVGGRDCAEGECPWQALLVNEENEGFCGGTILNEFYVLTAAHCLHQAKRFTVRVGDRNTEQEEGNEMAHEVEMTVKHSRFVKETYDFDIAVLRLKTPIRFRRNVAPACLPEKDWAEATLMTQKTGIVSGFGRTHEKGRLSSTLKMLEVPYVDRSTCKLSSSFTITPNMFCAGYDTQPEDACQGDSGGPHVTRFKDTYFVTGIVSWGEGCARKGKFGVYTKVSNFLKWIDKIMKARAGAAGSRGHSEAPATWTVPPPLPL

| Ki (Serine protease 1 [2]) | Ki (Prothrombin [3]) | Compound | also measured |
| --- | --- | --- | --- |
| 9200 nM | – | N=C(N)N1CCC(OCC[C@@H]2CCCCN2C(=O)[C@H](CC(=O)O)NCc2ccccc2)CC1 | inhibition (Prothrombin [1]): 24% |
| 7300 nM | 120 nM | N=C(N)c1ccc(OCC[C@H]2CCCCN2C(=O)[C@@H](CC2CCCCC2)NCC(=O)O)cc1 | – |
| – | – | N=C(N)N1CCC(OCCC2CCCCN2C(=O)[C@H](CC(=O)O)NC2CCOCC2)CC1 (stereo partly specified) | inhibition (Prothrombin [4]): 42%; inhibition (Serine protease 1 [5]): 23% |
| 2900 nM | 7.1 nM | N=C(N)N1CCC(OCCC2CCCCN2C(=O)[C@H](CC(=O)O)NC2CCCCC2)CC1 (stereo partly specified) | – |
| 7900 nM | 370 nM | N=C(N)N1CCC(OCCC2CCCCN2C(=O)[C@@H](Cc2ccccc2)NCC(=O)O)CC1 (stereo partly specified) | – |
| 700 nM | 1.1 nM | N=C(N)N1CCC(OCC[C@@H]2CCCCN2C(=O)[C@H](CC(=O)O)NC2CCCCCC2)CC1 | – |
| 5000 nM | 16 nM | CCN(C1CCCCC1)[C@@H](CC(=O)O)C(=O)N1CCCCC1CCOC1CCN(C(=N)N)CC1 (stereo partly specified) | – |
| – | – | CN(C1CCCOC1)[C@@H](CC(=O)O)C(=O)N1CCCC[C@H]1CCOC1CCN(C(=N)N)CC1 (stereo partly specified) | inhibition (Prothrombin [4]): 16%; inhibition (Serine protease 1 [6]): 48% |
| – | – | CN(C)CCN(C1CCCCC1)[C@@H](CC(=O)O)C(=O)N1CCCCC1CCOC1CCN(C(=N)N)CC1 (stereo partly specified) | inhibition (Serine protease 1 [7]): 0%; inhibition (Prothrombin [8]): 0% |
| 1930 nM | 2.17 nM | CN(C1CCCCC1)[C@@H](CC(=O)O)C(=O)N1CCCC[C@H]1CCOC1CCN(C(=N)N)CC1 | clearance [9]: 21.2 mL/min/kg; bioavailability [10]: 9%; half-life [11]: 7.2 min; half-life [12]: 48 min; bioavailability [13]: 2%; Vd [14]: 0.31 L/kg; inhibition [15]: 38.7%; Ki (Coagulation factor X): 4970 nM; clearance [16]: 6.4 mL/min/kg; Vd [17]: 0.53 L/kg; half-life [18]: 60 min; half-life [19]: 9.6 min |
| 4800 nM | 90 nM | CN1CCC(N[C@@H](CC(=O)O)C(=O)N2CCCC[C@H]2CCOC2CCN(C(=N)N)CC2)CC1 | – |
| 5000 nM | 32 nM | N=C(N)N1CCC(OCCC2CCCCN2C(=O)[C@H](CC(=O)O)NC2CCCC2)CC1 (stereo partly specified) | – |
| – | 15 nM | CCS(=O)(=O)N[C@H](Cc1ccccc1)C(=O)N1CCC[C@H]1C(=O)NCC1CCN(C(=N)N)CC1 | – |
| – | – | CC1=CCN(C(=O)[C@H](Cc2cccc(C(=N)N)c2)NS(=O)(=O)c2ccc3c(c2)CCN(C)CC3)[C@@H](C(=O)O)C1 | clearance [9]: 11 mL/min/kg; half-life [12]: 48 min; bioavailability [13]: 16%; Vd [14]: 0.6 L/kg; bioavailability [20]: 37%; clearance [21]: 6.9 mL/min/kg; Vd [22]: 0.53 L/kg; half-life [23]: 54 min |
| 89 nM | 0.37 nM | N=C(N)c1ccc(OCC[C@@H]2CCCCN2C(=O)[C@@H](CC2CCCCC2)NCC(=O)O)cc1 | – |

| Compound | Ki (Serine protease 1 [2]) | Ki (Prothrombin [3]) | also measured |
| --- | --- | --- | --- |
| CCC(CC)N[C@@H](CC(=O)O)C(=O)N1CCCC[C@H]1CCOC1CCN(C(=N)N)CC1 | 1400 nM | 9.8 nM | – |
| N=C(N)N1CCC(OCCC2CCCCN2C(=O)[C@H](CC(=O)O)NC2CCCCCCC2)CC1 (stereo partly specified) | 720 nM | 1.3 nM | – |
| CN(C1CCCCC1)[C@@H](CCC(=O)O)C(=O)N1CCCC[C@H]1CCOC1CCN(C(=N)N)CC1 | 550 nM | 1.8 nM | – |
| N=C(N)N1CCC(OCCC2CCCCN2C(=O)[C@H](CC(=O)O)NCC2CCCCC2)CC1 (stereo partly specified) | 1600 nM | 16 nM | – |
| N=C(N)N1CCC(OCCC2CCCCN2C(=O)[C@@H](CC2CCCCC2)NCC(=O)O)CC1 (stereo partly specified) | 370 nM | 0.96 nM | – |
| CN(C1CCC=CCC1)[C@@H](CC(=O)O)C(=O)N1CCCC[C@H]1CCOC1CCN(C(=N)N)CC1 | 1100 nM | 0.8 nM | – |
| CN(C1CCCCCC1)[C@@H](CC(=O)O)C(=O)N1CCCC[C@H]1CCOC1CCN(C(=N)N)CC1 | 810 nM | 0.53 nM | – |
